Only some compounds are listed: those with a hit (about 2.3% of all), similar ones and a draw of the others.
TRPC4 potent – positive allosteric modulators of TRPC4, primary screen, cell-based, mouse TRPC4beta, HEK293 mu-opioid, Fluo-4 calcium; Short transient receptor potential channel 4 (Mus musculus), Q9QUQ5; DAMGO EC20, Fluo-4 Ca2+ flux; hits give high values; B-score at 10 µM; hit rate 0.42% among 310,000; AID 2227, 2009;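 active = B-score of calcium response area above 5 SD of library B-scores, with initial fluorescence ratio within 5 SD of library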;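 note: B-score of integrated fluorescence ratio over time as area under calcium response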
Target sequence (Q9QUQ5 whole entry, looked up): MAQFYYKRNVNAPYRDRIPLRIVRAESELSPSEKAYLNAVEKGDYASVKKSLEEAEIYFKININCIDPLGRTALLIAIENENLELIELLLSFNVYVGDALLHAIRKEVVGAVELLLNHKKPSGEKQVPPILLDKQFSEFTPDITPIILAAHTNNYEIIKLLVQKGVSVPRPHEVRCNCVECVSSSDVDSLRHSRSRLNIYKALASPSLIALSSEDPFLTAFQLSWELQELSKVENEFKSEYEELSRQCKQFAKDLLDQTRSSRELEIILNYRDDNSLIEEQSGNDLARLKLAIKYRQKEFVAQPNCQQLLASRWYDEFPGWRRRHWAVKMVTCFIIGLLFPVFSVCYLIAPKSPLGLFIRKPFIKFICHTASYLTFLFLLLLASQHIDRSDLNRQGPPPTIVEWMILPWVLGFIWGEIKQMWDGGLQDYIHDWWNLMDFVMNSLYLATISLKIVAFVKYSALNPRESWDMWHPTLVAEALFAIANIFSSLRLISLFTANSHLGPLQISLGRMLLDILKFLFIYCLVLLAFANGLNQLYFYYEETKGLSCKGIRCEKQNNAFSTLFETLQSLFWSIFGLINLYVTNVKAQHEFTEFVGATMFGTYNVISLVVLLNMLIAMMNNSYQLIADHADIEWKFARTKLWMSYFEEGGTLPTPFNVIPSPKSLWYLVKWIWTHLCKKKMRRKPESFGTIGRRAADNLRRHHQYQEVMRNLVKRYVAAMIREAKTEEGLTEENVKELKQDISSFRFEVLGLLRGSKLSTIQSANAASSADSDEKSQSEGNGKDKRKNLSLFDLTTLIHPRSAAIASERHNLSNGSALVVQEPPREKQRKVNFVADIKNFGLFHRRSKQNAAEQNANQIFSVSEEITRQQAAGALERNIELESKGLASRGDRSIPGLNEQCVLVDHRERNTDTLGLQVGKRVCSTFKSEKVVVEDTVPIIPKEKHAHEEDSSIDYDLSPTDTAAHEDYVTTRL
TRPC4 inh – inhibitors of mouse TRPC4 channel, primary screen, Fluo4 calcium, HEK293 TRPC4beta/mu-opioid cells; Short transient receptor potential channel 4 (Mus musculus), Q9QUQ5; DAMGO-evoked Fluo4 calcium flux; hits give low values; B-score at 10 µM; hit rate 0.39% among 300,000;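 active = B-score over 3 SD under the library average, no early fluorescence shift, positive overall ratio signal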
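Material: HEK293 cells with stable TRPC4beta plus mu-opioid receptor expression / Probe or stimulus: DAMGO in two steps, submaximal then maximal / Compound: single concentration per test compound / Technique: kinetic Fluo4 fluorescence imaging of calcium influx / Read-out: per-well B score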
TRPC4 act – activators of mouse TRPC4 channel, primary screen, Fluo4 calcium, HEK293 TRPC4beta/mu-opioid cells; hit rate 0.49% among 310,000; Fluo4 calcium fluorescence; hits give high values; AID 2237, 2010; B-score at 10 µM; Short transient receptor potential channel 4 (Mus musculus), Q9QUQ5;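 active = B-score above 5 SD of library B-scores, and initial fluorescence ratio not above library mean plus 5 SD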;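 note: positive B-score marks a calcium rise read as TRPC4 activation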
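Incubation: 45 min room-temperature Fluo4 loading, 110 s read / System: HEK293 cells stably co-expressing mouse TRPC4beta and mu-opioid receptor / Signal: Fluo4 fluorescence, kinetic / Control set: buffer (low) and maximal DAMGO (high) / Measure: integrated baseline-normalised fluorescence ratio, converted to per-well B score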
TRPC6 inh – mouse TRPC6 channel inhibitors, primary screen, cell-based, HEK293, membrane potential dye; ACh-evoked depolarization; hits give low values; B-score at 10 µM; Short transient receptor potential channel 6 (Mus musculus), Q61143; AID 2553, 2010; hit rate 1.1% among 310,000;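 active = B-score under library mean minus 3 SD, initial fluorescence not abnormally high, positive integrated signal ratio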;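 note: B-score derived from integrated fluorescence ratio over the kinetic read; more negative B-score means stronger inhibition of depolarization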
TRPC6 act – mouse TRPC6 channel activators, primary screen, cell-based, HEK293, membrane potential dye; Short transient receptor potential channel 6 (Mus musculus), Q61143; HEK293-TRPC6 membrane potential dye fluorescence; hits give high values; B-score at 10 µM; hit rate 0.13% among 310,000;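 active = B-score of the integrated fluorescence ratio above library mean plus 3 SD, and starting fluorescence ratio within library mean plus 5 SD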;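 note: higher score means more depolarization so channel activation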
TRPC4 spec 2 – mouse TRPC4 off-target activity of TRPC6 inhibitors, second screen; shares compounds with TRPC6 inh; HEK293 TRPC4/MOR, membrane potential dye fluorescence; channel activated by saturating DAMGO dose; inhibition, % at 10 µM; hit rate 42% among 920; AID 2776;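 active = compounds whose fluorescence signal differed from control wells by over 3 SD, either direction, in both duplicate plates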
TRPC4 spec – mouse TRPC4 modulation by TRPC6 hits, confirmation, selectivity assay for TRPC6 inhibitor project, cell-based, HEK293 TRPC4/mu-opioid, membrane potential dye. hit rate 61% among 920. activity change, negative = inhibition, % at 10 µM. shares compounds with TRPC6 inh. membrane potential fluorescence. AID 2777, 2010;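 active = rise or fall in signal beyond 3 SD of buffer-only wells in both replicate plates, either sign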;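 note: integrated kinetic ratio of fluorescence range over baseline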
HEK293 MPD ctr 2-1 – nonspecific membrane potential effects, parental HEK293, confirmation, counter-screen for TRPC6 inhibitor project, cell-based, second counter screen. shares compounds with TRPC6 inh. parental HEK293 membrane potential dye fluorescence; maximal acetylcholine challenge after compound addition. signal change vs control, % at 10 µM. hit rate 31% among 920;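 active = membrane potential signal moving either way by over 3 SD of the maximum-effect control, in both duplicate plates, meaning non-specific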
HEK293 MPD ctr-1 – membrane potential modulation in parental HEK293, confirmation, counter-screen for TRPC6 inhibitor project, cell-based | shares compounds with TRPC6 inh | parental HEK293 membrane potential dye fluorescence | membrane potential signal change, % at 10 µM | hit rate 60% among 920 | AID 2780, 2010;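 active = membrane potential signal shifting up or down by more than 3 SD of buffer-only wells, on both duplicate plates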
HEK293 MPD ctr-2 – parental HEK293 membrane potential modulation, confirmation, counter-screen for TRPC6 modulator project, cell-based. AID 488924, 2010. hit rate 51% among 2,400. shares compounds with TRPC6 inh. membrane potential dye fluorescence. membrane potential signal change, % at 10 µM;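 active = membrane potential signal moves up or down beyond 5 SD from buffer-only wells, on both duplicate plates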
HEK293 MPD ctr 2-2 – second counter-screen for TRPC6 modulators: effect in parental HEK293 cells. shares compounds with TRPC6 inh. inhibition, % at 10 µM. hit rate 14% among 2,400. AID 488926. membrane potential dye fluorescence; after compound, maximal acetylcholine stimulation;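 active = membrane potential signal drops by more than 5 SD from the mean control signal, in both duplicate plates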;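 note: plate controls were acetylcholine ECmax control wells for no effect and buffer only wells for full effect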
TRPC4/MOR mod – TRPC4 modulation by TRPC6 hit compounds, confirmation, selectivity assay for TRPC6 modulator project, cell-based, HEK293 TRPC4/mu-opioid, membrane potential dye, mouse | membrane potential fluorescence | shares compounds with TRPC6 inh | hit rate 69% among 2,400 | AID 488927, 2010 | percent change from control (negative = decrease, positive = increase), % at 10 µM;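 active = membrane potential signal moved up or down beyond 5 SD of buffer control wells, in both duplicate plates, actives on both sides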;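 note: plate controls were assay buffer wells for no effect and DAMGO maximal-effect wells for full effect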
TRPC4 ctr inh 2 – second selectivity test of TRPC6 modulators against mouse TRPC4. inhibition, % at 10 µM. shares compounds with TRPC6 inh. HEK293 TRPC4/mu-opioid, membrane potential dye fluorescence; stimulated with maximal-effect DAMGO. AID 488928. hit rate 55% among 2,400;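 active = drop in membrane potential signal beyond 5 SD of the control wells in both duplicate plates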;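 note: TRPC4 counter screen for TRPC6 hits run under conditions tuned for TRPC6 not TRPC4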
TRPC6 block conf – mouse TRPC6 channel inhibitors, confirmation, HEK293 cells, membrane potential dye, duplicate; AID 488960, 2010; hit rate 43% among 3,300; ACh-evoked depolarization; inhibition, % at 10 µM; shares compounds with TRPC6 inh;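 active = fluorescence ratio falls more than 5 SD below the full-stimulation control mean, in both duplicate runs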;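 note: integrated fluorescence ratio of peak minus minimum over baseline after agonist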
TRPC6 act conf – mouse TRPC6 channel activators, confirmation, HEK293 cells, membrane potential dye, duplicate; shares compounds with TRPC6 inh; HEK293-TRPC6 membrane potential dye fluorescence, FDSS; activation, % at 10 µM; hit rate 11% among 2,800;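 active = ratio signal rise beyond 5 SD above unstimulated control wells' mean, seen in both duplicate runs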;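 note: plate controls were buffer EC0 wells for no effect and acetylcholine ECmax response for full effect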
Starred values were filed as active, the others as inactive; i = inactive; x = no result given; ! = a repeat was not active.

SMILES	TRPC4 potent	TRPC4 inh	TRPC4 act	TRPC6 inh	TRPC6 act	HEK293 MPD ctr-2	HEK293 MPD ctr 2-2	TRPC4/MOR mod	TRPC4 ctr inh 2	TRPC6 block conf	TRPC6 act conf	others
CN1C(=O)S/C(=C\c2ccc(-n3cncn3)cc2)C1=O	i	i	i	i	i	x	x	x	x	x	x
CN1CCN(c2ccc(NC(=O)c3ccc(Oc4ccccc4)cc3)cc2)CC1	i	i	i	-6.19*	i	i	i	i	58.5%*	47.5%*	i
O=[N+]([O-])c1ccc(NC(=S)NCCc2ccc(F)cc2)cc1	i	i	i	-5.27*	i	i	i	i	61.5%*	i	i
Cc1ccc(Cn2nnnc2CN2CCC(NC(=O)C(C)(C)C)CC2)cc1	i	i	i	i	i	x	x	x	x	x	x
CCOC(CCNC(=O)c1cc2c(=O)[nH]c3ccccc3c2s1)OCC	i	i	i	i	i	x	x	x	x	x	x
Cc1ccc2sc(N(CCCN(C)C)C(=O)c3nc4ccccc4s3)nc2c1C	i	i	i	i	i	x	x	x	x	x	x
CCCCOc1ccc(C(=O)OC(C)CN(C)C)cc1 (stereo unspecified)	i	i	i	i	12.2*	217.5%*	i	35.0%*	34.5%*	i	102.0%*
COc1ccc(/C=N/Nc2nc(N3CCCC3)nc(N3CCCC3)n2)cc1	i	i	i	i	i	x	x	x	x	x	x
Cc1[nH]c2ccccc2c1C(=O)C(=O)N1CCN(c2cccc(Cl)c2)CC1	i	i	i	i	i	x	x	x	x	x	x
Cc1ccc(C)c(Nc2nc(N)c3ccccc3n2)c1	i	i	i	-15.9*	i	x	x	x	x	89.6%*	i	TRPC4 spec 2=18.5%*;TRPC4 spec=-30.3%*;HEK293 MPD ctr 2-1=-3.0%*;HEK293 MPD ctr-1=-269.0%*
CCN(CC)c1ccc(/C=N/Nc2nc3ccccc3[nH]2)cc1	i	i	i	-7.65*	i	x	x	x	x	i	i	TRPC4 spec 2=43.0%*;TRPC4 spec=-18.0%*;HEK293 MPD ctr 2-1=i;HEK293 MPD ctr-1=-235.0%*
COc1ccc(-c2csc(N(CCCN(C)C)C(=O)c3cc(OC)c(OC)c(OC)c3)n2)cc1	i	i	i	-5.68*	i	i	i	i	66.5%*	i	i
O=C(NN=C1CCCC1)c1ccccc1[N+](=O)[O-]	i	i	i	-5.64*	i	i	i	8.0%*	i	i	i
CCc1ccc(C(=O)NNC(=O)C2CSC3(C)CCC(=O)N23)cc1 (stereo unspecified)	i	i	i	i	i	x	x	x	x	x	x
COc1ccc(Nc2nc(N3CCCCC3)c3ccccc3n2)cc1	i	i	i	-7.49*	i	x	x	x	x	i	i	TRPC4 spec 2=i;TRPC4 spec=i;HEK293 MPD ctr 2-1=i;HEK293 MPD ctr-1=i
O=C(COc1ccc2c3c(c(=O)oc2c1)CCCC3)NC(Cc1ccc(Cl)cc1)C(=O)O (stereo unspecified)	i	i	i	-6.97*	i	x	x	x	x	i	i	TRPC4 spec 2=i;TRPC4 spec=4.7%*;HEK293 MPD ctr 2-1=i;HEK293 MPD ctr-1=2.1%*
Cn1c(=O)c2c(nc(SCCN3CCOCC3)n2Cc2ccccc2Cl)n(C)c1=O	i	i	i	i	i	x	x	x	x	x	x
CCc1ccccc1NC(=O)C1(S(=O)(=O)c2ccc(C)cc2)CC1	i	i	i	i	i	x	x	x	x	x	x
CCOc1ccc(CCNC(=O)C2CCCN(c3nnc(-n4cccc4)s3)C2)cc1OCC (stereo unspecified)	i	i	i	-5.45*	i	i	i	i	i	i	i
C/C(=N/NC(=O)c1cc2ccccc2cc1O)C1C(=O)c2ccccc2C1=O	i	i	i	i	i	x	x	x	x	x	x
CCn1cc(S(=O)(=O)c2ccc(C)cc2)c(=O)c2cc(OC)ccc21	i	i	i	i	i	x	x	x	x	x	x
O=C(CCS(=O)(=O)Cc1ccccc1F)NCCc1ccc(Cl)cc1	i	i	i	i	i	x	x	x	x	x	x
CCN(CC)CCNC(=S)Nc1ccc2nc3n(c(=O)c2c1)CCCCC3	i	i	i	i	i	x	x	x	x	x	x
CC(Nc1cc(N2CCNCC2)ccc1[N+](=O)[O-])c1ccccc1 (stereo unspecified)	i	i	75*	-7.09*	i	x	x	x	x	i	i	TRPC4 spec 2=71.5%*;TRPC4 spec=i;HEK293 MPD ctr 2-1=i;HEK293 MPD ctr-1=-182.5%*
Clc1ccc(-c2nc(NCCCN3CCOCC3)c3ccccc3n2)cc1	i	i	i	-6.65*	i	x	x	x	x	61.1%*	i	TRPC4 spec 2=71.5%*;TRPC4 spec=-23.8%*;HEK293 MPD ctr 2-1=i;HEK293 MPD ctr-1=-328.0%*

Source: PubChem
